One data set concerns NUGC-3. Briefly: Growth inhibition of human NUGC3 cells after 24 hrs by WST-1 assay. The data set is classed as functional. To be noted: NUGC-3, 24 h. Summed up: (§1)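 Cancer cells were grown in McCoy's 5A with 10% FBS and penicillin/streptomycin, 37 °C, 5% CO2. Cells were seeded at 1 × 10^4 per well, cultured 12 h, then given compound (10 mM DMSO stock diluted in medium, 0.5% DMSO) for 24 h. WST-1 was added for 4 h and absorbance read at 450/630 nm. GI50 given as mean ± SE, five independent experiments.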

A further data set has as its system HCT-116. Briefly: Growth inhibition of against human HCT116 cells after 24 hrs by WST-1 assay. The data set is classed as functional. As to conditions: HCT-116, 24 h. Summed up: as §1
For the next data set, the system named is BALL-1. Nature of the data set: Growth inhibition of human BALL-1 cells after 24 hrs by WST-1 assay. It is filed as functional. As to conditions: BALL-1, 24 h. Summed up:
as §1
Background: Tetrazolium dyes change colour on reduction, which living cells bring about.

A further data set concerns HeLa. Briefly: Growth inhibition of human HeLa cells after 24 hrs by WST-1 assay. The data set is classed as functional. Put shortly:
as §1

Data set [1] can be described thus: Growth inhibition of HDF cells after 72 hrs by WST-1 assay. As to conditions: human. The data set is classed as cell-based. Summed up: (§2)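 Normal cells (HDF, HUVEC) were grown in Eagle's MEM with 4.5 g/L glucose, 10% FCS, 5 mM L-glutamine and penicillin/streptomycin, 37 °C, 5% CO2. Cells were seeded at 1 × 10^4 per well, cultured 12 h, then exposed to compound (0.5% DMSO final) for 72 h. Viability was read by WST-1 at 450/630 nm. GI50 given as mean ± SE of five experiments.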

The next data set concerns A549. Briefly: Growth inhibition of human A549 cells after 24 hrs by WST-1 assay. To be noted: A549, 24 h. It is filed as functional. Put shortly: as §1
A short description of data set [2]: Growth inhibition of HUVEC cells after 72 hrs by WST-1 assay. The data set is classed as cell-based. To be noted: human. Put shortly: as §2

For one compound, GI50 results are on record in ChEMBL document CHEMBL2010709, “Pinophilins A and B, inhibitors of mammalian A-, B-, and Y-family DNA polymerases and human cancer cell proliferation” (J Nat Prod, 2012).

The structures appear in SMILES notation.

In the case of `Nc1ccn([C@@H]2O[C@H](CO)[C@@H](O)[C@@H]2O)c(=O)n1` [CYTARABINE], the concentration for 50% growth inhibition (GI50) in the data set with NUGC-3 was determined as 0.25 µM; with HCT-116, 0.12 µM; with BALL-1 it was 0.08 µM; with HeLa, 0.18 µM; with A549 it was 0.2 µM. The GI50 at 72 h is 0.25 µM in data set [1] and 0.23 µM in data set [2].

For orientation: GI50 means the concentration giving 50% growth inhibition.
